Measurements taken from ChEMBL document CHEMBL5647683 (Oncogene, 2008).

Tests used:
[1] = Inhibition of human EGFR L747_P753del7insS-T790M mutant expressed in mouse BaF3 cells assessed as reduction in cell survival incubated for 48 hrs by WST assay
[2] = Inhibition of human EGFR L858R-T790M double mutant expressed in mouse BaF3 cells assessed as reduction in cell survival incubated for 48 hrs by WST assay
[3] = Inhibition of human EGFR S752_I759del8-T790M mutant expressed in mouse BaF3 cells assessed as reduction in cell survival incubated for 48 hrs by WST assay
[4] = Inhibition of human EGFR S752_I759del8 mutant expressed in mouse BaF3 cells assessed as reduction in cell survival incubated for 48 hrs by WST assay
[5] = Inhibition of human EGFR variant III deletion expressed in mouse BaF3 cells assessed as reduction in cell survival incubated for 48 hrs by WST assay
A-431 [6] = experiment: Antitumor activity against human A-431 cells xenografted athymic NMRI-nu/nu female mouse as reduction in tumor volume at 2x100 mg/kg, po administered daily for 25 days relative to control; type: functional; conditions: dose 100 mg/kg, time 25 day
How it was run: (§1)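 Female athymic NMRI-nu/nu mice (5–6 weeks, 21–31 g) given 1–5×10⁶ cells into the right flank; MDA-MB-453 tumors started from fresh 2×2×2 mm fragments. At 40–130 mm³, tumors were randomized to weight-based daily oral gavage (10 ml/kg; 1.8% HP-β-CD, 5% acetic acid (10%), 0.5% Natrosol) or vehicle. Caliper measurement 3×/week, volume π/6×L×W². Expressed as cumulative treated/control volume ratio; one-way ANOVA with Dunnett's test.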

A-431 [7] = experiment: Antitumor activity against human A-431 cells xenografted athymic NMRI-nu/nu female mouse as reduction in tumor volume at 75 mg/kg, po administered daily for 25 days relative to control; type: functional; conditions: time 25 day; how it was run: as §1

With `C#Cc1cccc(Nc2ncnc3cc(OCCOC)c(OCCOC)cc23)c1` [ERLOTINIB] the IC50 [1] was over 10 µM, the IC50 [2] was over 10 µM and the IC50 [3] was over 10 µM. For the same compound, the IC50 [4] was 0.033 µM and the IC50 [5] was 0.144 µM.

In the case of `CS(=O)(=O)CCNCc1ccc(-c2ccc3ncnc(Nc4ccc(OCc5cccc(F)c5)c(Cl)c4)c3c2)o1` [LAPATINIB], the T/C (A-431 [6]) is reported as 32%.

In the case of `COc1cc2ncnc(Nc3ccc(F)c(Cl)c3)c2cc1OCCCN1CCOCC1` [GEFITINIB], the T/C (A-431 [7]) is reported as 46%.
